# Assay outcomes as filed in PubChem BioAssay.
# PG9 Ab binder – small molecules binding HIV-1 gp120 antibody PG9; 0.43% of 360,000 active; inhibition, % at 6.7 µM; TR-FRET gp120-PG9 antibody binding; in the data active = inhibition above about 8.5%
# MC4R antag cAMP – human MC4R antagonism in cAMP assay; P32245; MC4R-expressing cells, MTII-stimulated cAMP, LANCE TR-FRET; inhibition, % at 6.5 µM; 0.48% of 360,000 active;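 active = inhibition above its plate's cutoff, the mean of tested wells on that plate plus 3 SD, cut at about 29% in these data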;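 also: 0% = Melanotan II alone and 100% = Melanotan II plus saturating MCL0020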
# Target sequence (P32245 whole entry, looked up): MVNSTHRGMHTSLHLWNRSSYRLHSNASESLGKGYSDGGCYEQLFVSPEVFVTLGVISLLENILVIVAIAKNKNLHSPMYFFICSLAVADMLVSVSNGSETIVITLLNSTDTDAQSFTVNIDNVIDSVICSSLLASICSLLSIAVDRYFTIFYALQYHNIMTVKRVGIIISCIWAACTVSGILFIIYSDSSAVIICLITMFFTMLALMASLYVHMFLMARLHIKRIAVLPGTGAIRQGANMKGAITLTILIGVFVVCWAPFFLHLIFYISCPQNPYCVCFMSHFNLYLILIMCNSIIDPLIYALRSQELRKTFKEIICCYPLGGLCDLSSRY
#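 Assay system: U2OS cells stably expressing human melanocortin 4 receptor (MC4R) / Dosing: 6.5 µM / Timing: compound 30 min, challenge 1 h, detection 1 h / Measured by: Eu-cAMP/anti-cAMP TR-FRET, emission 671 nm / Replicates: singlicate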
# NR1D1 modulator – Rev-erb alpha (human) modulation; P20393; Rev-erbα–FITC-DNA binding, fluorescence polarization, 90 min; activity, % at 10 µM; 0.79% of 370,000 active; AID 1259318;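 active = activity above about 14%, limit read from the data; passing the limit was not always enough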;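 also: 0% = DMSO wells with 35 nM protein and 100% = DMSO wells with 750 nM protein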
# MC4R ag barr – activates human MC4R beta-arrestin recruitment | AID 540308 | activation, % at 8.9 µM | P32245 | 0.98% of 360,000 active | U2OS MC4R beta-arrestin complementation, luminescence; percent of melanotan II response, DMSO zero;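 active = activation above a per-plate cutoff, the mean activation of sample wells on that plate plus 3 SD, cut at about 8% in these data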
# NTR1 ag – NTR1 (human) agonism. P30989. NTR1-U2OS beta-arrestin-GFP spot imaging, agonist mode. activation, % at 20 µM. 0.17% of 330,000 active. AID 493036;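 active = activation at or above 40% of the spot to cytoplasm intensity ratio, with at least 20 cells analyzed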;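 also: 0% = DMSO without peptide and 100% = 100 nM NTR1 peptide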
# NTR1 ag conf – NTR1 (human) agonism, confirmed; shares compounds with NTR1 ag; AID 504550; NTR1-U2OS beta-arrestin-GFP translocation imaging; 38% of 480 active; activation, % at 20 µM;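 active = mean activation at 20 µM of at least 40%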;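 also: 0% = DMSO without peptide and 100% = 100 nM NTR1 peptide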
# Active calls of the source: *; x = no result shown. Shown are actives, neighbours in structure and some others; about 2.5% of the full set was active somewhere.
SMILES,PG9 Ab binder,MC4R antag cAMP,NR1D1 modulator,MC4R ag barr,NTR1 ag,NTR1 ag conf
Oc1ccc(/C=N/N2CCN(C3c4ccccc4-c4ccccc43)CC2)c(O)c1,-2.7,3.4,5.4,7.3,43.1*,5.8
C[C@@H](NC(=O)c1[nH]cnc1C(=O)Nc1cccc(Cl)c1)c1ccccc1,1.2,9.4,-4.5,4.4,45.0*,21.5
COC(=O)[C@]12C[C@H](CC(=O)NCCc3ccccc3OC)C(=O)N(Cc3ccc(Cl)cc3Cl)C1=C[C@H](COCc1ccccc1)O[C@@H]2C,x,x,6.6,x,x,x
C[C@H](CO)NC(=O)c1[nH]cnc1C(=O)Nc1cccc(Cl)c1,-0.1,-0.1,3.2,-0.7,x,x
O=C(NC(Cc1ccc(O)cc1)C(=O)O)c1ccco1 (stereo unspecified),-1.7,-6.1,5.3,-1.1,-0.8,x
COC(=O)C1CN(Cc2ccccc2)CCS(=O)(=O)N1Cc1cn(Cc2ccccc2Br)nn1 (stereo unspecified),x,x,-1.6,x,x,x
CC(=NN1CCN(c2ccccn2)CC1)c1ccccc1O,x,x,-5.9,x,x,x
Cc1ncc(CO)n1Cc1ccc(Cl)cc1,0.1,3.7,2.7,3.2,x,x
CCN(CC)c1nc(-c2cccc(OC)c2O)nc2ccccc12,-0.6,9.7,8.3,-1.4,4.6,x
O=C(CN1CCN(C(=O)c2ccc(-c3nc4ccccc4s3)o2)CC1)Nc1ccccc1Cl,0.7,4.6,-12.0,-1.6,48.3*,25.1
O=C(/C=C/c1ccc2c(c1)OCCO2)N1CCN(c2ccc(F)cc2)CC1,-0.2,2.0,5.1,-0.6,2.6,x
CC(C)(C)c1nc(NC(=O)Nc2ccccc2)sc1Br,-0.7,6.0,1.6,-4.3,44.1*,11.2
Cc1ccc2[nH]c(C)c(/C=N/Nc3nc4ccccc4s3)c2c1,-1.9,6.8,4.7,-1.6,40.9*,36.9
C[C@@H](NC(=O)c1nc[nH]c1C(=O)N[C@H](C)c1ccccc1)c1ccccc1,-2.1,2.2,7.1,3.6,-0.7,x
Nc1nc(N)c(Br)c(Nc2ccc(Cl)c(Cl)c2)n1,1.9,6.4,2.5,1.7,x,x
Cc1ccc(OCCN2CCN(c3nc(NCc4ccco4)c4ccccc4n3)CC2)cc1,-1.6,7.0,-2.0,-2.0,49.7*,32.0
Cc1cc(C)c2c(CCl)cc(=O)oc2c1,0.6,-20.1,-1.0,-1.2,-0.4,x
COc1cccc(C2C(C(=O)c3cccs3)=C(O)C(=O)N2CCN2CCOCC2)c1 (stereo unspecified),-0.2,9.0,-4.6,-0.7,1.1,x
OC(CNCC(c1ccc(Cl)cc1Cl)c1c[nH]c2ccccc12)c1ccccc1 (stereo unspecified),-1.5,-7.7,4.7,1.0,58.9*,44.2*
Cc1ccccc1-n1nc(C(=O)c2cccs2)cc(-c2nc3ccccc3[nH]2)c1=N,-0.7,-7.0,5.5,3.3,55.0*,1.7
CCn1c2c(n(C(C)=O)c1=O)C[C@@H](c1ccccc1)[C@@H](C)[C@@H](C(=O)N1CCCC1)C2,-0.5,x,-7.4,x,x,x
CCCCCCCCCCCCC[N+](C)(C)Cc1ccccc1,x,x,0.3,x,x,x
O=C(CCc1ccccc1)N/N=C\c1cc2c(cc1Br)OCO2,-0.8,10.9,3.1,0.3,13.9,x
C=C(C)COc1ccc(-c2nc(N)ncc2-c2ccc(Cl)cc2)c(O)c1,-1.6,10.3,1.6,2.5,69.5*,25.8
CC1CCN(C(=O)c2ncn3c2C(=O)NC[C@@H]3C)CC1,-0.4,x,4.8,x,x,x
SMILES,PG9 Ab binder,MC4R antag cAMP,NR1D1 modulator,MC4R ag barr,NTR1 ag,NTR1 ag conf
Nc1nc(Nc2ccccc2)nc(NC2CCCCC2)c1[N+](=O)[O-],-1.4,12.1,0.8,2.3,86.8*,33.4
COc1ccc(OC)c(C(=O)c2ccc(C(=O)Nc3ccccc3)cc2)c1,-0.1,-1.8,2.9,-1.1,1.9,x
CC12CN3CC(C)(CN(C1)C3c1ccc3ccccc3c1O)C2=O (stereo unspecified),-0.1,0.7,7.0,-0.9,-0.1,x
COc1ccc(CCn2c(=N)c(C(=O)NC3CCCC3)cc3c(=O)n4cccc(C)c4nc32)cc1,0.1,7.6,-3.2,1.5,50.3*,38.7
Cn1cc([N+](=O)[O-])c(C(=O)Nc2nc(-c3ccc(Cl)cc3)cs2)n1,-0.7,1.2,0.6,2.8,49.3*,71.3*
N#CC1=C(c2ccccc2)/C(=C/c2ccccc2)OC1=O,0.7,13.7,1.2,1.4,65.8*,87.4*
Cc1ccc(-n2nnc3c(=O)oc4ccccc4c32)cc1,0.8,45.5*,4.7,-0.5,57.7*,19.8
CCOc1cc(/C=C2\C(=O)ON=C2C)ccc1OCc1ccccc1,-2.2,10.6,-4.7,-0.3,59.8*,84.3*
CC(=O)c1ccc(-n2c(CCC(=O)O)ccc2-c2ccccc2)cc1,-0.4,19.8,1.5,-2.2,-0.1,x
CC1CCN(C(=O)C2CCN(C(=O)c3cc4sccc4n3Cc3ccc(F)cc3)CC2)CC1,1.1,-0.3,-2.7,-1.3,1.4,x
O=C(c1cccc(F)c1)n1ccc2ccc(-c3ccc4ccn(Cc5ccccc5)c4c3)cc21,x,x,8.1,x,x,x
CC(=O)OCC1OC(n2cc(F)c(=O)[nH]c2=O)C(OC(C)=O)C1OC(C)=O (stereo unspecified),1.9,13.8,-4.7,-0.5,-1.1,x
COc1ccc(Cn2cc3c(-c4ccc(F)cc4)nnc-3c3cc(OC)c(OC)cc32)cc1,0.5,-1.3,5.1,-0.1,45.5*,78.3*
C[C@@H]1CN([C@H](C)CO)C(=O)c2cc(NC(=O)Nc3ccc(C(F)(F)F)cc3)ccc2O[C@H]1CN(C)Cc1ccc(Cl)c(Cl)c1,-0.8,6.3,15.7,-1.2,15.0,x
Nc1nc(N)c(C=Nc2ccc(Br)cc2)c(Nc2ccc(Br)cc2)n1,-3.2,-2.0,-0.4,1.0,59.4*,31.8
O=C(Nc1ccc(Cl)cc1)/C(=C/c1cccc(O)c1)c1nc2ccccc2s1,-1.4,5.8,2.1,1.4,49.2*,56.5*
Cc1nc2ccc(NC(=O)c3ccc([N+](=O)[O-])cc3)cc2s1,-0.2,7.1,1.3,-0.5,8.2,x
CC(=O)c1c(C)[nH]c(C(=O)Nc2ccc(C)c(S(=O)(=O)N(C)C)c2)c1C,-0.4,0.4,-3.9,1.4,x,x
C[C@H](NC(=O)c1[nH]cnc1C(=O)Nc1cccc(Cl)c1)c1ccccc1,-1.3,4.7,1.6,3.0,51.7*,46.1*
COC(=O)[C@]12C[C@H](CC(=O)NCc3cccc4ccccc34)C(=O)N(Cc3ccc(Cl)cc3Cl)C1=C[C@H](C(C)C)O[C@@H]2C1CC1,x,x,1.7,x,x,x
COc1ccc(-n2nc(C(=O)c3cccs3)cc(-c3nc4ccccc4[nH]3)c2=N)cc1,2.4,-5.6,-1.0,-1.8,76.5*,13.3
COc1ccccc1/C=C\C=N\n1c(-c2ccc(Cl)cc2)n[nH]c1=S,-0.7,7.5,-4.1,8.9*,48.6*,9.4
COc1ccc(CNc2c(C(=O)O)cnc3c2cnn3C)cc1,-3.5,-6.4,2.1,-0.6,-0.1,x
COC(=O)[C@]12C[C@H](CC(=O)N3CCC(c4ccccc4)CC3)C(=O)N(Cc3cccc4ccccc34)C1=C[C@H](C(C)C)O[C@@H]2C1CC1,x,x,-6.9,x,x,x
O=C(Nc1ncc(Cc2ccc(Cl)cc2Cl)s1)c1ccc([N+](=O)[O-])cc1,-0.5,5.3,4.5,0.3,48.3*,6.5
